The term IC50 denotes the midpoint of a concentration-inhibition curve. A higher IC50 goes with weaker potency in that assay.

Chain of D(2) dopamine receptor (P14416 whole entry): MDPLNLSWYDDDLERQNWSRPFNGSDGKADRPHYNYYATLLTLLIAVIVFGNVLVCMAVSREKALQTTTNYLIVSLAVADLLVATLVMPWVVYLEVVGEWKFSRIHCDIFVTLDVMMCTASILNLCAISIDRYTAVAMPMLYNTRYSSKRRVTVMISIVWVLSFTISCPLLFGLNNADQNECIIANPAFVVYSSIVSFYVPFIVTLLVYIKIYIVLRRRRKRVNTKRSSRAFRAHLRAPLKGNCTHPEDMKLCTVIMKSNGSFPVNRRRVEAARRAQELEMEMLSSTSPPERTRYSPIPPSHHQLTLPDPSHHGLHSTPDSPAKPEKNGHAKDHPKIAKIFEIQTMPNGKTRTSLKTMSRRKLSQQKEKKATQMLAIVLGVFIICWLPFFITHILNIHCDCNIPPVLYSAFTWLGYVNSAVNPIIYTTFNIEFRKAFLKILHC
Chain of 5-hydroxytryptamine receptor 2A (Q75Z89 whole entry): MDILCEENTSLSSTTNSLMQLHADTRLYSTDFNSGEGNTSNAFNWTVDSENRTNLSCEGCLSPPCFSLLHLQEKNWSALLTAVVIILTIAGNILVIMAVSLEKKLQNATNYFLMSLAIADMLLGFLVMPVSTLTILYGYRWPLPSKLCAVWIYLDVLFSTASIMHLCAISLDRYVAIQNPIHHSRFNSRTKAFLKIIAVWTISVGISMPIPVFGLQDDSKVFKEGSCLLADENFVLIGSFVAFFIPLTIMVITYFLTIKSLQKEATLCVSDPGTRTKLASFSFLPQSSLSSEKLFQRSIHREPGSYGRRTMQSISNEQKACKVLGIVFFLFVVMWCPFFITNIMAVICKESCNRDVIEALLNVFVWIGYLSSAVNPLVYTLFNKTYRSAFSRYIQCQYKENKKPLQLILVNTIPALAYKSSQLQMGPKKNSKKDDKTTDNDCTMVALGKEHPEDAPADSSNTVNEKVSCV
Chain of D(1A) dopamine receptor (Q61616 whole entry): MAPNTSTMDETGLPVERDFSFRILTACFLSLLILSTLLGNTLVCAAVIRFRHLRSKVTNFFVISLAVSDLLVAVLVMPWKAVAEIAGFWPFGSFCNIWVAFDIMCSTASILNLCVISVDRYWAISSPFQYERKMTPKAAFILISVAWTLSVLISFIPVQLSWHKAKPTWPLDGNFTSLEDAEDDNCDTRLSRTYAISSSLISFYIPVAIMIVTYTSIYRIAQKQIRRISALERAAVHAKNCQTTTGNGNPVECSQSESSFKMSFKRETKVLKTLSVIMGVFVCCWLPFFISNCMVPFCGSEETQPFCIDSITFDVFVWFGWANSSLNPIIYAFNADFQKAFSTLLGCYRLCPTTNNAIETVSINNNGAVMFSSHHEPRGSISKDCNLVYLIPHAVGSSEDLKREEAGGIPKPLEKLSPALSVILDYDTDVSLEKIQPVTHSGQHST

One series has as its target D(2) dopamine receptor (Homo sapiens, UniProt P14416). The series is described as follows: Compound was tested for the binding affinity against dopamine receptor D2 by using [3H]spiperone as radioligand.
Conditions: not given
For `CC(C(O)c1ccc(O)cc1)N1CCC(Cc2ccccc2)CC1` (stereo not given) [IFENPRODIL], the IC50 is over 1000 nM.

Another series has as its target T1, Adrenergic receptor alpha-1 (Rattus norvegicus, UniProt P15823+P23944+P43140).
T1 sequence (P15823 whole entry): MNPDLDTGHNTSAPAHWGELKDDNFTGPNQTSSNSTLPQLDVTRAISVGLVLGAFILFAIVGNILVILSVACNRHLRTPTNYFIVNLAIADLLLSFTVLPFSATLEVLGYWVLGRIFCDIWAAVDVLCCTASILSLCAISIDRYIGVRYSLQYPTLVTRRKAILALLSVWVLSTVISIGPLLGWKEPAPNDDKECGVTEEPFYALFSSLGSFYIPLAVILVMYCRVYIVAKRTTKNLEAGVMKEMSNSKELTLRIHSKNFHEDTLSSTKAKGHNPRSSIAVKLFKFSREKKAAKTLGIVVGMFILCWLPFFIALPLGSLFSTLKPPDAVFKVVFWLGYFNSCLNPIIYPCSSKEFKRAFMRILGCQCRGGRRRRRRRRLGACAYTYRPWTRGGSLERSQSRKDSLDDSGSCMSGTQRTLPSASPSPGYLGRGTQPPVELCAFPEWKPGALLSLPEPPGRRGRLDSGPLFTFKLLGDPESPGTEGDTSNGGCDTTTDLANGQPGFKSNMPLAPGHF
T1 sequence (P23944 whole entry): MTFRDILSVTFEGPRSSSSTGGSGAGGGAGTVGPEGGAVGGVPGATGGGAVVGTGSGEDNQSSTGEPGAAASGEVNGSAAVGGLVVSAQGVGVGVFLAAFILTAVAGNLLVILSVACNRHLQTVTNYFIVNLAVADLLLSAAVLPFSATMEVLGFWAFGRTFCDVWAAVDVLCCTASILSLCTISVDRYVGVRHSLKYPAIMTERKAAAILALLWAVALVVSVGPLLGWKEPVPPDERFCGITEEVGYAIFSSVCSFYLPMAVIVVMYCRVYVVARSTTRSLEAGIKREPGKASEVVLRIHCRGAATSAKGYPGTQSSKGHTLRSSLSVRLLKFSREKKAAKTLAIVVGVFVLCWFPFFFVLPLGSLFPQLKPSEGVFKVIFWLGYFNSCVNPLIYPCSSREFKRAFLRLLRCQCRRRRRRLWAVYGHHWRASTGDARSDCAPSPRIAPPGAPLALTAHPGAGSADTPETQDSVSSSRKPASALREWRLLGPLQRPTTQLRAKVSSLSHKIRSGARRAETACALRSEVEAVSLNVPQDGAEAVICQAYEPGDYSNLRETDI
T1 sequence (P43140 whole entry): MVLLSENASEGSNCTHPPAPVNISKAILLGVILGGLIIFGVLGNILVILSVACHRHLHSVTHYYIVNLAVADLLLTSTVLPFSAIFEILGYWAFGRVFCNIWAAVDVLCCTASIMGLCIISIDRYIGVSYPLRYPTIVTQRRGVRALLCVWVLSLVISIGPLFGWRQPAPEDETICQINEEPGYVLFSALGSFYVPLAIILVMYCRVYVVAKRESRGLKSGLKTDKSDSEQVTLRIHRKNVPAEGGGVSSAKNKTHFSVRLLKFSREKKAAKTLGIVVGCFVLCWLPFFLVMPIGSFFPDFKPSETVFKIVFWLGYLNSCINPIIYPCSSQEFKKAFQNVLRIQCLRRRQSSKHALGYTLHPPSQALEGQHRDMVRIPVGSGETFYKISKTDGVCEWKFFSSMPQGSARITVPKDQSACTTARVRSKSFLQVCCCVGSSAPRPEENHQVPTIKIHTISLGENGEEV
The series is described as follows: Binding affinity against alpha-1 adrenergic receptor. It counts as protein assay.
Conditions: not given
In outline:
(§1)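 Radioligand binding at α1 adrenergic receptors using [3H]prazosin in a standard binding assay.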
Turning to `C[C@@H]([C@@H](O)c1ccc(O)cc1)N1CCN(C(=O)c2ccccc2)CC1`, the IC50 is recorded as over 10000 nM.
`C[C@@H]([C@@H](O)c1ccc(O)cc1)N1CCCCC1` displayed an IC50 of over 10000 nM.
As for `C[C@@H]([C@H](O)c1ccccc1)N1CCC(Cc2ccccc2)CC1`, the IC50 turned out to be 573 nM.
`CC(CO)N1CCC(Cc2ccccc2)CC1` (stereo not given) returned an IC50 of over 10000 nM.
In the case of `CCCC1CCN([C@@H](C)[C@@H](O)c2ccc(O)cc2)CC1`, the IC50 was determined as 2867 nM.
On the same count and under the same terms, the same measure for `C[C@@H]([C@@H](O)c1ccc(O)cc1)N1CCC(Cc2ccccc2)CC1` (stereo in doubt; 19) [(S)-IFENPRODIL]: 629 nM.
Turning to `OC(CN1CCC(Cc2ccccc2)CC1)c1ccccc1` (stereo not given), the IC50 is given as 2133 nM.
The same measure, in the same setting: the same measure for `C[C@@H]([C@@H](O)c1ccc(O)cc1)N1CCC(Cc2ccccc2)CC1` (stereo in doubt; 18) [(S)-IFENPRODIL]: 2306 nM; for `CC(Cc1ccc(O)cc1)N1CCC(Cc2ccccc2)CC1` (stereo not given): 130 nM; for `C[C@@H]([C@@H](O)c1ccc(F)cc1)N1CCC(Cc2ccccc2)CC1`: 2566 nM.
The same measure, in the same setting: the same measure for `C[C@@H]([C@H](O)c1ccc(O)cc1)N1CCC(Cc2ccccc2)CC1` [(R,S)-IFENPRODIL]: 135 nM.
On the same count and under the same terms, the same measure for `C[C@@H]([C@H](O)c1ccc(F)cc1)N1CCC(Cc2ccccc2)CC1`: 220 nM; for `c1ccc(CCN2CCC(Cc3ccccc3)CC2)cc1`: 347 nM.
`C[C@@H]([C@H](O)c1ccc(O)cc1)N1CCCCC1`: the IC50 is over 10000 nM.
Compound `C[C@@H]([C@@H](O)c1ccccc1)N1CCC(Cc2ccccc2)CC1` returned an IC50 of 3400 nM.

The test system of the next series is Alpha-1 adrenergic receptor versus NMDA receptor. In words: (§2) Therapeutic index is the ratio of IC50 value for Alpha-1 adrenergic receptor to that for NMDA. To be noted: read-out: TI. In short, it runs like this: (§3)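 Selectivity index calculated as α1 adrenergic potency ([3H]prazosin binding) divided by activity in the rat hippocampal culture glutamate-neurotoxicity model.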
As to `C[C@@H]([C@H](O)c1ccccc1)N1CCC(Cc2ccccc2)CC1`, the selectivity ratio is 0.28.
The same measure, in the same setting: the same measure for `CCCC1CCN([C@@H](C)[C@@H](O)c2ccc(O)cc2)CC1`: 0.61.
On the same count and under the same terms, the same measure for `OC(CN1CCC(Cc2ccccc2)CC1)c1ccccc1` (stereo not given): 0.43; for `CC(Cc1ccc(O)cc1)N1CCC(Cc2ccccc2)CC1` (stereo not given): 0.85; for `C[C@@H]([C@@H](O)c1ccc(F)cc1)N1CCC(Cc2ccccc2)CC1`: 25.6.
The same measure, in the same setting: the figure for `C[C@@H]([C@H](O)c1ccc(F)cc1)N1CCC(Cc2ccccc2)CC1` is 0.94; for `c1ccc(CCN2CCC(Cc3ccccc3)CC2)cc1` it is 1.19.
As to `C[C@@H]([C@@H](O)c1ccccc1)N1CCC(Cc2ccccc2)CC1`, the selectivity ratio worked out at 0.92.

Test system in the next series: not listed separately
Described as §2.
Conditions: not given
In outline: as §3
In the case of `C[C@@H]([C@@H](O)c1ccc(O)cc1)N1CCC(Cc2ccccc2)CC1` (stereo in doubt; 18) [(S)-IFENPRODIL], the TI is on record as 48.

In a further series the target is Mu-type opioid receptor (Homo sapiens, UniProt P35372). The series is described as follows: Compound was tested for the binding affinity against opioid receptor mu by using [3H]naloxone as radioligand.
Chain of Mu-type opioid receptor (P35372 whole entry): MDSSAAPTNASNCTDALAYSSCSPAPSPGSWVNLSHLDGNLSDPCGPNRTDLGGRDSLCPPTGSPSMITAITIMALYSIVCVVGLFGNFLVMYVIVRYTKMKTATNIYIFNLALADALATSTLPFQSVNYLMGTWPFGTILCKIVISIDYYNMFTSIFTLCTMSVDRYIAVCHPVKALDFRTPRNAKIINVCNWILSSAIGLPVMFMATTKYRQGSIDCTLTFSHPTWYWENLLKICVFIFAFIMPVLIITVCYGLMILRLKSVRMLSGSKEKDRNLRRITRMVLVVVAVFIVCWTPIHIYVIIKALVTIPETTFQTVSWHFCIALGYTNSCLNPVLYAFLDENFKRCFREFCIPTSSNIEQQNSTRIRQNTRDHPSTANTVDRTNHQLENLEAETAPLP
Conditions: not given
In turn, `CC(C(O)c1ccc(O)cc1)N1CCC(Cc2ccccc2)CC1` (stereo not given) [IFENPRODIL] came in with an IC50 of over 1000 nM.

Another series addresses D(1A) dopamine receptor (Mus musculus, UniProt Q61616). In words: Compound was tested for the binding affinity against dopamine receptor D1 by using [3H]-SCH- 23390 as radioligand.
Conditions: not given
Turning to `CC(C(O)c1ccc(O)cc1)N1CCC(Cc2ccccc2)CC1` (stereo not given) [IFENPRODIL], the IC50 was over 1000 nM.

The next series deals with T2, 5-hydroxytryptamine receptor 1A (Mus musculus, UniProt Q64264).
T2 sequence (Q64264 whole entry): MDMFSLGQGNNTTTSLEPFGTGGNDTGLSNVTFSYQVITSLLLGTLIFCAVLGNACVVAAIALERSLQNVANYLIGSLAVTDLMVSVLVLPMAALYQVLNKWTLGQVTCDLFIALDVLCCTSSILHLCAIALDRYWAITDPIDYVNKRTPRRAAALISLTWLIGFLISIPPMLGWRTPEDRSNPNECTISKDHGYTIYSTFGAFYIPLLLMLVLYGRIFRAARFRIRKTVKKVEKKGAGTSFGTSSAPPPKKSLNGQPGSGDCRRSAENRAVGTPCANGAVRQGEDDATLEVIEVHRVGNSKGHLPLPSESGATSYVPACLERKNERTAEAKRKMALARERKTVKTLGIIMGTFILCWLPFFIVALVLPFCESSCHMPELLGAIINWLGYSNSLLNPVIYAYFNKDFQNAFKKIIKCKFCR
The series is described as follows: Compound was tested for the binding affinity against 5-hydroxytryptamine 1A receptor by using [3H]DPAT as radioligand.
Conditions: not given
In the case of `CC(C(O)c1ccc(O)cc1)N1CCC(Cc2ccccc2)CC1` (stereo not given) [IFENPRODIL], the 50% inhibitory concentration (IC50) amounted to 238 nM.

The target in a further series is Glutamate NMDA receptor. In words: N-methyl-D-aspartate glutamate receptor antagonistic activity in cell culture(CC)model. Type of series: functional.
Conditions: not given
In short, it runs like this:
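Functional NMDA antagonism in rat hippocampal cell cultures. Read-out is protection of the cultured neurons against toxicity from extracellularly applied glutamate (the glutamate-induced hippocampal neurodegeneration model).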
Take `C[C@@H]([C@@H](O)c1ccc(O)cc1)N1CCN(C(=O)c2ccccc2)CC1`: the IC50 is over 10 µM.
In turn, `C[C@@H]([C@@H](O)c1ccc(O)cc1)N1CCCCC1` showed an IC50 of over 10 µM.
Consider `CC(CO)N1CCC(Cc2ccccc2)CC1` (stereo not given), for which the IC50 is over 10 µM.
On the same count and under the same terms, the figure for `CCCC1CCN([C@@H](C)[C@@H](O)c2ccc(O)cc2)CC1` is 6.3 µM; for `OC(CN1CCC(Cc2ccccc2)CC1)c1ccccc1` (stereo not given) it is 5 µM.
Still for that read-out and setting: the figure for `CC(Cc1ccc(O)cc1)N1CCC(Cc2ccccc2)CC1` (stereo not given) is 0.153 µM.
On the same count and under the same terms, the figure for `C[C@@H]([C@@H](O)c1ccc(F)cc1)N1CCC(Cc2ccccc2)CC1` is 0.1 µM; for `c1ccc(CCN2CCC(Cc3ccccc3)CC2)cc1` it is 0.29 µM; for `C[C@@H]([C@@H](O)c1ccc(O)cc1)N1CCN(Cc2ccccc2)CC1` it is 10 µM.
The compound `C[C@@H]([C@H](O)c1ccc(O)cc1)N1CCCCC1` displayed a concentration for half-maximal inhibition (IC50) of over 10 µM.
Still for that read-out and setting: the figure for `C[C@@H]([C@@H](O)c1ccccc1)N1CCC(Cc2ccccc2)CC1` is 3.7 µM.

A further series concerns the target 5-hydroxytryptamine receptor 2A (Bos taurus, UniProt Q75Z89). The series is described as follows: Compound was tested for the binding affinity against 5-hydroxytryptamine 2 receptor by using [3H]ketanserin as radioligand.
Conditions: not given
The compound `CC(C(O)c1ccc(O)cc1)N1CCC(Cc2ccccc2)CC1` (stereo not given) [IFENPRODIL] had an IC50 of 610 nM.

For a further series, the target named is Muscarinic acetylcholine receptor M3 (Rattus norvegicus, UniProt P08483). In words: Compound was tested for the binding affinity against muscarinic acetylcholine receptorby using [3H]QNB as radioligand.
Chain of Muscarinic acetylcholine receptor M3 (P08483 whole entry): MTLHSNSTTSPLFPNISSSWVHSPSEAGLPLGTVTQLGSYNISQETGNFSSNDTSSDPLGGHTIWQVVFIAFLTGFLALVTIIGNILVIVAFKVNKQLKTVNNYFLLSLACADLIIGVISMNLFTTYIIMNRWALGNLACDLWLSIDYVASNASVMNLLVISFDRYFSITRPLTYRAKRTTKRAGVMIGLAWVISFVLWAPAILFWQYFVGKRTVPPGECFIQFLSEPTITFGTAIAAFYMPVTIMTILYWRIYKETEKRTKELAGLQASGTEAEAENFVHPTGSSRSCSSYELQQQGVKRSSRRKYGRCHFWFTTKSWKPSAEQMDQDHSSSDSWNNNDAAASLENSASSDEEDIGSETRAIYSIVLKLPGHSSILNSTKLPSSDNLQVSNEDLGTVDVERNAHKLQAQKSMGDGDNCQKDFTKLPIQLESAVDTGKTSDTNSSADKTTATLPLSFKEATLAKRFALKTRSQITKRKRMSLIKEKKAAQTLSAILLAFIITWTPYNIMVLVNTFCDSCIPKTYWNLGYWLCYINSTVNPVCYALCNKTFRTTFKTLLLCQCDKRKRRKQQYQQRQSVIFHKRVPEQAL
Conditions: not given
The compound `CC(C(O)c1ccc(O)cc1)N1CCC(Cc2ccccc2)CC1` (stereo not given) [IFENPRODIL] registered an IC50 of over 1000 nM.

The target of another series is Histamine H1 receptor (Homo sapiens, UniProt P35367). The series is described as follows: Compound was tested for the binding affinity against histamine H1 receptor by using [3H]mepyramine as radioligand.
Chain of Histamine H1 receptor (P35367 whole entry): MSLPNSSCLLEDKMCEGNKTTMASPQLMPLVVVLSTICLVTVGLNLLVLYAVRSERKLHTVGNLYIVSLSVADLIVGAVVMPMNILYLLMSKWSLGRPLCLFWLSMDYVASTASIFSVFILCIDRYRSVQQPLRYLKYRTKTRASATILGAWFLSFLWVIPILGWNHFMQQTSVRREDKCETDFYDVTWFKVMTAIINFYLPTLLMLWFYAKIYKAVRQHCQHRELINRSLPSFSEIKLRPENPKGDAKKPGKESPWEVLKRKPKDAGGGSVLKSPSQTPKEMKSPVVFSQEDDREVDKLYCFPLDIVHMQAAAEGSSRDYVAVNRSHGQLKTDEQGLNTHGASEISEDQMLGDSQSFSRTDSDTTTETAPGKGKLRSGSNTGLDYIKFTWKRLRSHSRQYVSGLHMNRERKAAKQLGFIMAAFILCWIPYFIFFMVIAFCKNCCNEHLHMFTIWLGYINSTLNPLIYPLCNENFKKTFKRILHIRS
Conditions: not given
Consider `CC(C(O)c1ccc(O)cc1)N1CCC(Cc2ccccc2)CC1` (stereo not given) [IFENPRODIL], for which the IC50 came out at 1000 nM.

The next series has as its target T1, Adrenergic receptor alpha-1. In words: Compound was tested for the binding affinity against Alpha-1 adrenergic receptor. It counts as protein assay.
Conditions: not given
In short, it runs like this:
as §1
In the case of `CC(C(O)c1ccc(O)cc1)N1CCC(Cc2ccccc2)CC1` (stereo not given) [IFENPRODIL], the IC50 was 100 nM.
For the compound `C[C@@H]([C@@H](O)c1ccc(O)cc1)N1CCC(Cc2ccccc2)CC1` (stereo in doubt; 2) [(S)-IFENPRODIL], the half-inhibitory concentration (IC50) was 843 nM.
The same measure, in the same setting: the figure for `C[C@@H]([C@@H](O)c1ccc(O)cc1)N1CCN(Cc2ccccc2)CC1` is 4633 nM.
